pKd: −log10 of the molar value.
What was measured:
HF patients = conditions: supplementation; ref [8], [9]; cited from earlier work
cancer cells = conditions: clinical limitation; ref [29]; cited from earlier work
[1] = system: primary adult rat cardiomyocytes; experiment: ATP content of primary cardiomyocytes, TFRC neutralization; assay type: cell-based; conditions: DOX-injured cardiomyocytes + glycnsisitin A; with or without NAb-anti-TFRC
Summary of the method: (§1)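 Adult cardiomyocytes were isolated from male Sprague-Dawley rats (about 280 g) by Langendorff perfusion with collagenase II and hyaluronidase. They were purified by three gravity sedimentations and cultured on laminin in M199 with 10% FBS, pen-strep and glutamine. Cells were pretreated with TFRC-neutralizing antibody (level not stated), then given DOX ± test compound for 12 h. Cells and supernatant were assayed with commercial LDH-activity or ATP kits. Mean ± SEM.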

[2] = system: transferrin–TFRC interaction; experiment: Cellular immunoprecipitation of transferrin with TFRC; assay type: cell-based; conditions: anti-His immunoprecipitation, blotted anti-transferrin and anti-TFRC
TFRC [3] = experiment: Protein half-life of TFRC after CHX; assay type: cell-based; conditions: compared with control
transferrin [4] = experiment: Immunoblot of transferrin in heart tissues; assay type: in vivo, mouse
DOX-induced HF mice [5] = experiment: BNP and NT-proBNP levels in DOX-induced HF mice; assay type: in vivo, mouse (ICR); conditions: compared to DOX-induced HF mice
Summary of the method: (§2)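 Male ICR mice (about 40 g, 10-week-old, SPF) received a single i.p. DOX dose of 15 mg/kg; heart failure was established by Day 14. On Days 15–28 they were dosed i.p. daily with test compound (50, 100 or 200 mg/kg), cedilanid 150 mg/kg, or PBS 10 mL/kg. Blood was taken 8 h after dosing on Day 29 and spun 4500 rpm, 15 min, 4 °C. Serum CK and LDH activities and BNP and NT-proBNP were measured by kits. Mean ± SEM.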

[6] = system: primary adult rat cardiomyocytes; experiment: Trypan blue staining of dead cells, primary cardiomyocytes + DOX; assay type: cell-based
DOX-induced HF mice [7] = experiment: Echocardiography in DOX-induced HF mice; assay type: in vivo, mouse (ICR); conditions: compared with cedilanid
Summary of the method: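 Male ICR mice (~40 g, 10 weeks) got a single i.p. DOX 15 mg/kg, with HF established by Day 14. On Day 28, 8 h post-dose, mice were anesthetized with avertin on a 37 °C table. M-mode short-axis scans at papillary level (10 MHz, 10–20 cycles) gave LVAWd.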

[8] = system: primary adult rat cardiomyocytes; experiment: ATP levels of primary cardiomyocytes; assay type: cell-based; conditions: 12 h
Summary of the method: (§3)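 Cardiomyocytes came from male SD rats (about 280 g), isolated by Langendorff collagenase II/hyaluronidase perfusion and purified by three gravity sedimentations. They were cultured on laminin in M199 with 10% FBS, penicillin-streptomycin and glutamine. Cells were exposed with or without DOX and with or without test compound for 12 h. Cells and supernatant were measured with commercial ATP and LDH-activity kits. Mean ± SEM.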

transferrin [9] = target: T1, transferrin (Homo sapiens, UniProt P02787); experiment: Protein half-life of transferrin after CHX; assay type: cell-based; conditions: compared with control
H9C2 cardiomyocytes = experiment: Alamar blue cell viability, DOX-injured H9C2 cardiomyocytes; assay type: cell-based, rat; conditions: in vitro model of DOX-induced cardiomyocyte injury
Summary of the method: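 H9C2 cells were grown in DMEM with 10% FBS and penicillin-streptomycin at 37 °C, 5% CO2, then seeded at 5000/well overnight. Cells were co-treated with DOX and test compound for 12 h, then incubated 4 h in medium with 10% alamar blue. Fluorescence was read at ex 530/em 590 nm. Viability = (treated − medium)/(control − medium) × 100; EC50 calculated.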

DOX-induced HF mice [10] = experiment: Heart histology; assay type: in vivo, mouse (ICR); conditions: compared with cedilanid
Summary of the method: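 Heart failure was induced in male ICR mice by a single i.p. DOX dose (15 mg/kg). Test compound (50/100/200 mg/kg), cedilanid ([…]) or PBS was then given i.p. daily on Days 15–28. Hearts were collected on Day 29, fixed in 4% paraformaldehyde and sectioned. H&E staining was scored for myocardial histopathology; Masson trichrome was quantified as relative fibrosis area.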

DOX-induced HF mice [11] = experiment: Serum CK and LDH activity in DOX-induced HF mice; assay type: in vivo, mouse (ICR); conditions: glycnsisitin A i.p. daily Days 15–28
Summary of the method: as §2

DOX-induced HF mice [12] = experiment: Survival in acute DOX-induced HF mouse model; assay type: in vivo, mouse (ICR)
Summary of the method: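 Male ICR mice (about 40 g, 10 weeks) had acute heart failure induced by a single i.p. 15 mg/kg DOX dose. From Day 15 to 28 they were dosed i.p. daily with test compound (50, 100 or 200 mg/kg), cedilanid 150 mg/kg or PBS 10 mL/kg. Deaths were recorded daily, and survival was analysed by Kaplan–Meier.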

[13] = system: primary adult rat cardiomyocytes; experiment: Iron content of primary cardiomyocytes, TFRC neutralization; assay type: cell-based; conditions: glycnsisitin A + DOX; with or without NAb-anti-TFRC pretreatment
Summary of the method: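 Langendorff-isolated adult rat cardiomyocytes in six-well plates were pretreated ± TFRC-neutralizing antibody, then given DOX and test compound. After two PBS washes, cells were lysed 2 h at room temperature on a shaker. Lysate was mixed 1:1 with permanganate-containing solution A and held 1 h at 60 °C, then cooled. Ferrozine iron reagent was added for 30 min at room temperature. A550 was read and iron calculated from a standard curve.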

[14] = system: primary adult rat cardiomyocytes; experiment: LDH activity in supernatant of primary cardiomyocytes, TFRC neutralization; assay type: cell-based; conditions: DOX + glycnsisitin A; with or without TFRC block
Summary of the method: as §1

[15] = system: primary adult rat cardiomyocytes; experiment: LDH release of primary cardiomyocytes; assay type: cell-based; conditions: 12 h
Summary of the method: as §3

TFRC [16] = experiment: Relative mRNA level of TFRC in cardiomyocytes; assay type: cell-based; conditions: cultured cardiomyocytes
[17] = system: primary adult rat cardiomyocytes; experiment: Mitochondrial ROS by MitoSOX staining; assay type: cell-based; conditions: 10 μmol/L glycnsisitin A with 8.6 μmol/L DOX, 6 h, confocal
Summary of the method: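 Primary adult rat cardiomyocytes in glass-bottomed confocal dishes received test compound and/or DOX for 6 h. They were then loaded with MitoSOX Red for 30 min at 37 °C, 5% CO2, in the dark, and washed three times with warm HBSS containing Ca/Mg. Fluorescence was imaged by laser confocal microscopy (ex 396/em 610 nm).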

transferrin [18] = target: T1, transferrin; experiment: Relative mRNA level of transferrin in cardiomyocytes; assay type: cell-based; conditions: cultured cardiomyocytes
[19] = system: myocardium of DOX-treated mice; experiment: Myocardial iron content; assay type: in vivo, mouse; conditions: with or without glycnsisitin A, ferrozine, 550 nm
Summary of the method: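 Heart tissue from DOX-induced heart-failure mice (± test compound) was homogenised in lysate. Homogenate was mixed 1:1 with permanganate-containing solution A and held 1 h at 60 °C, then cooled. Iron (ferrozine) detection reagent was added for 30 min at room temperature. Absorbance was read at 550 nm and iron content calculated from a standard curve.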

transferrin [20] = target: T1, transferrin; experiment: SPR on transferrin-coated CM5 sensor chips; assay type: binding
Summary of the method: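 Test compound was flowed over at a range of concentrations and response units recorded. KD was derived by the instrument's evaluation fitting.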

TFRC [21] = experiment: Immunoblot of TFRC in heart tissues; assay type: in vivo, mouse; conditions: glycnsisitin A with or without DOX, DOX alone in HF tissue
[22] = system: primary adult rat cardiomyocytes; experiment: Alamar blue assay, DOX-injured primary cardiomyocytes; assay type: cell-based
Summary of the method: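 Cardiomyocytes came from male Sprague-Dawley rats (~280 g) by Langendorff perfusion with collagenase II/hyaluronidase/BSA and stepwise CaCl2. Cells were purified by three gravity sedimentations and cultured on laminin in M199 with 10% FBS, penicillin-streptomycin and 1% glutamine. DOX-injured cells received test compound, and viability was read by alamar blue.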

[23] = system: primary adult rat cardiomyocytes; experiment: Total ROS by DCFH-DA staining, flow cytometry; assay type: cell-based

T1 sequence (P02787 20-698, species assumed): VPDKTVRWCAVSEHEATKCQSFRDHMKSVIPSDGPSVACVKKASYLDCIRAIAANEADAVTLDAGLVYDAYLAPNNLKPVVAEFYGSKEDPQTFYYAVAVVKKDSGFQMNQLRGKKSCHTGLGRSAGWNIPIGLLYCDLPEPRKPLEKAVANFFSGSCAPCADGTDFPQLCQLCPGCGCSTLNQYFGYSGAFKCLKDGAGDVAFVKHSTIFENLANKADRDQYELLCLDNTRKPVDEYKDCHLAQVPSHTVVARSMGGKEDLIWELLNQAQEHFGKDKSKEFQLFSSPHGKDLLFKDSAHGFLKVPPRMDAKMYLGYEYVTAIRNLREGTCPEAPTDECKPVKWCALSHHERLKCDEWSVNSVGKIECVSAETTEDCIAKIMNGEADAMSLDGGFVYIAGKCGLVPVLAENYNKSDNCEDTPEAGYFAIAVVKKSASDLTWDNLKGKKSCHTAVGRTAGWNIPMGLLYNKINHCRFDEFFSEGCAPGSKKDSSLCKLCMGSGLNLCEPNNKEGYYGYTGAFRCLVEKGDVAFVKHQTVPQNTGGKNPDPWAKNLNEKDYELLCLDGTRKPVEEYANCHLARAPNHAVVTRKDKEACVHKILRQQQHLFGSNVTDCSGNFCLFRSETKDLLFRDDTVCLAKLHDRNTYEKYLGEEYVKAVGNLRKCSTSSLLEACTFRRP

ferric derisomaltose [ferric derisomaltose (FDI)]
HF symptoms and rehospitalization (HF patients): could alleviate HF symptoms and reduce rehospitalization

C[C@@H](CN1CC(=O)NC(=O)C1)N1CC(=O)NC(=O)C1 [dexrazoxane (DXZ), dexrazoxane]
chemotherapy resistance (cancer cells): potential to confer chemotherapy resistance to cancer cells

CC(C)[C@@H]1NC(=O)[C@@H]2Cc3ccc(cc3)O[C@H]3C[C@H](NC3=O)C(=O)N3CCC[C@H]3C(=O)N[C@@H](Cc3ccc(O)cc3)C(=O)N[C@@H](C(=O)N[C@@H](C(C)C)C(=O)N2)c2cc(ccc2O)C[C@@H](C(=O)O)NC1=O [Glycnsisitin A]
ATP production [1]: noticeably augmented ATP production | content of immunoprecipitated transferrin [2]: much higher | TFRC stability (in words) (TFRC [3]): decreased TFRC stability | total transferrin level in mouse myocardium (transferrin [4]; regardless of the presence of DOX): significantly increased the total transferrin levels | BNP level (DOX-induced HF mice [5]): lower levels | NT-proBNP level (DOX-induced HF mice [5]): lower levels | cardiotoxicity / cell death (trypan blue) ([6]; DOX 8.6 μmol/L + glycnsisitin A): significantly attenuated the cardiotoxicity induced by DOX and reduced cell death | diastolic LV anterior wall diameter (LVAWd) (DOX-induced HF mice [7]): thicker diastolic LV anterior wall diameter | total ATP levels following DOX induction ([8]; presence vs absence of glycnsisitin A, with DOX): a substantial difference was observed | total ATP levels, normal conditions ([8]; primary cardiomyocytes without DOX): did not have an impact on ATP levels | half-life of transferrin protein (in words) (transferrin [9]): could increase the half-life of transferrin protein | cardioprotective activity, relative to glycnsisitins B and C (H9C2 cardiomyocytes): stronger cardioprotective activity than glycnsisitins B and C | pathology score (DOX-induced HF mice [10]; H&E): lower pathology score | collagen deposition (DOX-induced HF mice [10]; Masson trichrome): lesser collagen deposition | serum CK activity (DOX-induced HF mice [11]): completely reversed | serum LDH activity (DOX-induced HF mice [11]): completely reversed | overall survival rate (DOX-induced HF mice [12]; 200 mg/kg i.p. daily Days 15–28 after DOX 15 mg/kg i.p.): 90% | survival rate, dose dependence (DOX-induced HF mice [12]; 50, 100, 200 mg/kg i.p. daily Days 15–28 after DOX): increased in a dose-dependent manner | iron content, DOX-treated cardiomyocytes [13]: restored the decline in iron content | LDH content in supernatant [14]: much lower | LDH release, DOX + glycnsisitin A [15]: significantly suppressed | TFRC mRNA level / transcription (TFRC [16]): increased the TFRC transcription | mitochondrial ROS generation [17]: significantly attenuated the excessive generation of mitochondrial ROS | transferrin mRNA level (transferrin [18]): did not affect the mRNA content of transferrin | myocardial iron content [19]: effectively restored to normal | pKd (transferrin [20]): 5.62 | TFRC level in mouse myocardium (TFRC [21]): consistent with the trend observed for TFRC | cell survival (alamar blue) [22]: proved the primary cell protective function

COc1cccc2c1C(=O)c1c(O)c3c(c(O)c1C2=O)C[C@@](O)(C(=O)CO)C[C@@H]3O[C@H]1C[C@H](N)[C@H](O)[C@H](C)O1 [DOX, doxorubicin, reference compound]
decrease in transferrin expression in heart tissue (transferrin [4]; DOX-treated mice, immunoblot ratio to GAPDH): over 50% | increase in the number of trypan blue-positive cells ([6]; 8.6 μmol/L DOX for 24 h, compared with solvent control): approximately fourfold | ROS levels, DOX alone [23]: dramatically increased | serum CK activity (DOX-induced HF mice [11]): markedly increased | serum LDH activity (DOX-induced HF mice [11]): markedly increased | mortality rate (DOX-induced HF mice [12]; single i.p. 15 mg/kg DOX): 50% | LDH release, DOX alone [15]: elevation in the release of lactate dehydrogenase (LDH) | myocardial iron content [19]: significant loss of iron | TFRC level in mouse myocardium (TFRC [21]): decreased levels of both transferrin and TFRC

— PMC11252382 (Acta Pharmaceutica Sinica. B, 2024)
